Measurements reported in ChEMBL document CHEMBL4196194, “De Novo Design of α-Helical Lipopeptides Targeting Viral Fusion Proteins: A Promising Strategy for Relatively Broad-Spectrum Antiviral Drug Discovery” (J Med Chem, 2018).
Activity calls are given as the source filed them. The rule behind the calls is not given here. Where a SMILES comes first, the peptide text is derived from it. [ ]: non-standard residue; d: D form. The star is where a group is joined. Palmitoyl = CCCCCCCCCCCCCCCC(=O)*; βAla = NCCC(=O)O

How the values were obtained:
[1] = tested on: Middle East respiratory syndrome-related coronavirus; assay: Binding affinity to MERS-CoV spike protein synthetic peptide HR1P at 75 uM incubated for 30 mins by Coomassie blue R250 staining based native polyacrylamide gel electrophoresis method
In short: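 Equimolar mix with HR1P (150 μM each) in 10 mM phosphate pH 7.4, 30 min at 25 °C; diluted 1:1 in β-alanine–formic acid sample buffer, run on 15% β-alanine–formic acid gel at pH 3.4 (90 V then 150 V, 2.5 h); Coomassie R250 stain.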

[2] = tested on: Middle East respiratory syndrome-related coronavirus; assay: Binding affinity to MERS-CoV spike protein synthetic peptide HR1P assessed as melting temperature at 10 uM at pH 7.4 by CD spectroscopy
In short: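 Thermal unfolding by CD at 222 nm, 10–90 °C at 2 °C/min. Samples held 10 μM peptide: for HR1P in 10 mM phosphate pH 7.4; for N66 in 10 mM sodium acetate with 10 mM sodium phosphate and 150 mM NaCl, pH 5.0.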

[3] = biological target: Hemagglutinin (Influenza A virus (A/Puerto Rico/8/1934(H1N1))) (UniProt P03452); assay: Inhibition of Influenza A virus (A/Puerto Rico/8/1934(H1N1)) Hemagglutinin 2-mediated hemolysis of chicken erythrocytes at acidic pH conditions
[4] = tested on: Influenza A virus; assay: Binding affinity to influenza A virus hemagglutinin 2 synthetic peptide N66 at 75 uM incubated for 30 mins by Coomassie blue R250 staining based native polyacrylamide gel electrophoresis method
In short: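 Equimolar mix with N66 (150 μM each) in sodium acetate/phosphate/NaCl pH 5.0, 30 min at 30 °C; neutralized with 200 mM Tris pH 8.5, diluted 1:1 in Tris-glycine sample buffer, run on 15% Tris-glycine gel, running buffer pH 8.8 (90 V then 150 V, 2.5 h); Coomassie R250 stain.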

[5] = Selectivity index, ratio of CC50 for cytotoxicity in MDCK cells to EC50 for antiviral activity against Influenza A virus (A/Hong Kong/8/1968([…])) infected in HEK293T cells; type: toxicity, cell-based; conditions: dog
[6] = tested on: Rattus norvegicus; assay: Volume of distribution at steady state in Sprague-Dawley rat at 5 mg/kg, iv administered as single dose by LC-MS/MS analysis; type: ADME, organism-based; conditions: in vivo
[7] = tested on: Influenza A virus; assay: Inhibition of influenza A virus infected in MDCK cells assessed as inhibition of viral load treated with compound at 0 to 10 hrs post-infection by RT-qPCR method based time of addition assay; type: functional
In short: (§1)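 MDCK cells (2.0 × 10^5/well) washed with PBS, virus adsorbed (MOI 0.05) 60 min at 4 °C, washed, then compound present only during 0–10, 0–2, 2–5, 5–8 or 8–10 h postinfection; cultured in fresh medium to 10 h, total RNA extracted, viral load by absolute one-step RT-qPCR; triplicate, versus PBS control.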

[8] = tested on: Influenza A virus; assay: Inhibition of influenza A virus infected in MDCK cells assessed as inhibition of viral load treated with compound at 2 to 5 hrs post-infection by RT-qPCR method based time of addition assay; type: functional, organism-based; in short: as §1
[9] = tested on: Influenza A virus; assay: Binding affinity to influenza A virus hemagglutinin 2 synthetic peptide N66 assessed as changes in alpha-helical structures at 10 uM at pH 5 by CD spectroscopy
In short: (§2)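 Peptides at 10 μM final. HR1P incubated with test peptide 30 min at 25 °C in 10 mM phosphate, pH 7.4; N66 30 min at 30 °C in 10 mM sodium acetate/10 mM sodium phosphate/150 mM NaCl, pH 5.0; measured at 25 °C. Mean residue ellipticity; helicity from −33000 deg cm2 dmol−1 = 100%.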

[10] = tested on: Influenza A virus; assay: Antiviral activity against influenza A virus Hong Kong/8/1968(H3N2) infected in HEK293T cells assessed as inhibition of viral replicon activity incubated for 30 hrs by dual-Glo luciferase assay; type: functional, organism-based; conditions: HEK-293T
In short: (§3)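 HEK293T cells (2.5 × 10^4/well) transfected with plasmids for NP, PB1, PB2, PA plus p0LN-S-Luc firefly and pRL-SV40 Renilla reporters; serially diluted compound added 6 h post-transfection, luciferase read after 30 h by Dual-Glo. Activity = firefly/Renilla ratio; % inhibition normalized to positive and negative controls, curve-fitted; three independent measurements.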

[11] = Inhibition of MERS-CoV spike protein-mediated cell-cell fusion in 293T/MERS/EGPF cells assessed as reduction in cell fusion incubated for 4 hrs by inverted fluorescence microscopy; type: cell-based, Middle East respiratory syndrome-related coronavirus
In short: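 Huh-7 cells expressing DPP4 plated 5 × 10^4/well, 5 h at 37 °C; serially diluted peptide added, then 293T cells carrying MERS-CoV S and EGFP (or EGFP-only control cells), 1 × 10^4/well. After 4 h coculture at 37 °C, fused and unfused effector cells counted by fluorescence microscopy.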

[12] = tested on: Influenza A virus; conditions: A/Puerto Rico/8/1934(H1N1), 0.1 to 1000 uM
[13] = tested on: Rattus norvegicus; assay: Clearance in Sprague-Dawley rat at 5 mg/kg, iv administered as single dose by LC-MS/MS analysis; type: ADME, organism-based; conditions: in vivo
[14] = biological target: Hemagglutinin (Influenza A virus (A/Puerto Rico/8/1934(H1N1))) (UniProt P03452); assay: Inhibition of Influenza A virus (A/Puerto Rico/8/1934(H1N1)) Hemagglutinin 1-induced aggregation of chicken erythrocytes at 0.05 to 100 uM
[15] = tested on: Influenza A virus; assay: Antiviral activity against influenza A virus assessed as inhibition of viral replicon activity up to 100 uM incubated for 30 hrs by firefly luciferase reporter gene assay; type: functional, organism-based; in short: as §3
[16] = tested on: Middle East respiratory syndrome-related coronavirus; assay: Binding affinity to MERS-CoV spike protein synthetic peptide HR1P at pH 7.4 by sedimentation velocity analysis
In short: (§4)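 Complexes at 150 μM final: with HR1P 30 min at 25 °C in 10 mM phosphate pH 7.4; with N66 30 min at 30 °C in sodium acetate/phosphate/NaCl pH 5.0. Sedimentation velocity at 280 nm, 3000 then 60000 rpm, 25 °C; c(s) distribution and molecular weight derived.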

[17] = tested on: Influenza A virus; conditions: Hong Kong/8/1968(H3N2), 0.1 to 1000 uM
[18] = Cmax in Sprague-Dawley rat at 5 mg/kg, iv administered as single dose by LC-MS/MS analysis; type: ADME, organism-based; design: dose 5 mg/kg, route intravenous; conditions: in vivo
[19] = tested on: Influenza A virus; assay: Binding affinity to influenza A virus hemagglutinin 2 synthetic peptide N66 at pH 5 by sedimentation velocity analysis; in short: as §4
[20] = tested on: Influenza B virus; assay: Antiviral activity against Influenza B virus (B/Lee/40); type: functional, organism-based; conditions: B/Lee/1940
[21] = tested on: Middle East respiratory syndrome-related coronavirus; assay: Binding affinity to MERS-CoV spike protein synthetic peptide HR1P assessed as changes in alpha-helical structures at 10 uM at pH 7.4 by CD spectroscopy; in short: as §2
[22] = tested on: Influenza A virus; assay: Inhibition of influenza A virus infected in MDCK cells assessed as inhibition of viral load treated with compound at 0 to 2 hrs post-infection by RT-qPCR method based time of addition assay; type: functional; in short: as §1
[23] = Half life in Sprague-Dawley rat at 5 mg/kg, iv administered as single dose by LC-MS/MS analysis; type: ADME, organism-based; conditions: in vivo
[24] = AUC (0 to t) in Sprague-Dawley rat at 5 mg/kg, iv administered as single dose by LC-MS/MS analysis; type: ADME, organism-based; conditions: in vivo

Hemagglutinin (Influenza A virus (A/Puerto Rico/8/1934(H1N1))), sequence (P03452 whole entry): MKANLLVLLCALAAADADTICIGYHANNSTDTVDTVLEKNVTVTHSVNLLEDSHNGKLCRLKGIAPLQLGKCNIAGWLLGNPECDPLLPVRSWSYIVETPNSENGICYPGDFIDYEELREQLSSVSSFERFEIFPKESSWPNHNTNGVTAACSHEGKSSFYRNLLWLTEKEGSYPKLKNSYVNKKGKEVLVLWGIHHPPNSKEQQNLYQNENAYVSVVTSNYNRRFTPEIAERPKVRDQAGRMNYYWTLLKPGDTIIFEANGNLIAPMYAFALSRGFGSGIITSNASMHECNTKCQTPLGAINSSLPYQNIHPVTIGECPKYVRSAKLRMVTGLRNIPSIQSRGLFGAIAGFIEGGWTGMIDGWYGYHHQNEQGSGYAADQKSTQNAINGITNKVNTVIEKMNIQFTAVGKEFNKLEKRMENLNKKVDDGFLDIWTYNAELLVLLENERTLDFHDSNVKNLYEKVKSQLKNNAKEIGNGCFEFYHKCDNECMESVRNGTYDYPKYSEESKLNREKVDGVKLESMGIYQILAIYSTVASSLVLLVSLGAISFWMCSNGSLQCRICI

CCCCCCCCCCCCCCCC(=O)NCCCC[C@H](NC(=O)CCNC(=O)[C@H](CCCCN)NC(=O)[C@H](CCCCN)NC(=O)[C@H](CCC(N)=O)NC(=O)[C@@H](NC(=O)[C@H](CCC(=O)O)NC(=O)[C@H](CCC(=O)O)NC(=O)[C@@H](NC(=O)[C@H](CCCCN)NC(=O)[C@H](CCCCN)NC(=O)[C@H](CCC(N)=O)NC(=O)[C@@H](NC(=O)[C@H](CCC(=O)O)NC(=O)[C@H](CCC(=O)O)NC(=O)[C@@H](NC(=O)[C@H](CCCCN)NC(=O)[C@H](CCCCN)NC(=O)[C@H](CCC(N)=O)NC(=O)[C@@H](NC(=O)[C@H](CCC(=O)O)NC(=O)[C@H](CCC(=O)O)NC(=O)[C@@H](NC(=O)[C@H](CCCCN)NC(=O)[C@H](CCCCN)NC(=O)[C@H](CCC(N)=O)NC(=O)[C@@H](NC(=O)[C@H](CCC(=O)O)NC(=O)[C@H](CCC(=O)O)NC(=O)[C@@H](NC(=O)[C@H](CCCCN)NC(=O)[C@H](CCCCN)NC(=O)[C@H](CCC(N)=O)NC(=O)[C@@H](NC(=O)[C@H](CCC(=O)O)NC(=O)[C@H](CCC(=O)O)NC(=O)[C@@H](NC(C)=O)[C@@H](C)CC)[C@@H](C)CC)[C@@H](C)CC)[C@@H](C)CC)[C@@H](C)CC)[C@@H](C)CC)[C@@H](C)CC)[C@@H](C)CC)[C@@H](C)CC)[C@@H](C)CC)C(N)=O (Ac-IEEIQKKIEEIQKKIEEIQKKIEEIQKKIEEIQKK[βAla]K(Palmitoyl)-NH2)
Activity [1]: Active
Tm [2]: > 90 °C
inhibition [3]: Active
Activity [4]: Active
selectivity ratio [5]: > 143
Vdss [6]: 0.1978 L/kg
inhibition (INH) [7]: 60%
inhibition [8]: inactive
Activity [9]: Active
EC50 [10]: 700 nM
EC50 [11]: 110 nM
inhibition [12]: inactive
CL [13]: 0.345 mL/min/kg
inhibition [14]: inactive
inhibition [15]: inactive
Activity [16]: Active
inhibition [17]: inactive
Cmax [18]: 97.6 µg/mL
Activity [19]: Active
EC50 [20]: 1870 nM
Activity [21]: Active
inhibition (INH) [22]: 60%
half-life [23]: 6.6 h
AUC(0-t) [24]: 235 µg·h/mL
